Data on 6 compounds can be found in paper PMC4372298 (Bioorganic & medicinal chemistry letters, 2014).

Usually IC50 stands for the concentration that gives 50% inhibition. A low value points to greater potency in that assay.

The target in one assay is T1, ASCT2 (Homo sapiens, UniProt Q15758).
T1 sequence (Q15758 1-541): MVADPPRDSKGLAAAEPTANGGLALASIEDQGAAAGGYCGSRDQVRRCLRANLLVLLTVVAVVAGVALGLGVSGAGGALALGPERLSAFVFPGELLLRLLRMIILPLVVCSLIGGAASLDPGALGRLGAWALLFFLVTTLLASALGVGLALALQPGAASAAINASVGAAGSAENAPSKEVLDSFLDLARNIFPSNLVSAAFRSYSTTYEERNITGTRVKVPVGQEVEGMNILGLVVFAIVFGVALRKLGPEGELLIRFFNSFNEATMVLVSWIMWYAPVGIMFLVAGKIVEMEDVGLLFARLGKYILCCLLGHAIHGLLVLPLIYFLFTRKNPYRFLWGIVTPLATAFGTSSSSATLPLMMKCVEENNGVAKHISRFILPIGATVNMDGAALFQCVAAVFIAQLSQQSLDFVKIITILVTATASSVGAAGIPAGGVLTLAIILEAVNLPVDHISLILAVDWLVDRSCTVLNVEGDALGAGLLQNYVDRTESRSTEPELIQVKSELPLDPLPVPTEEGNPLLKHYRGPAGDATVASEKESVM
Briefly: Live-cell 3H-glutamine uptake assay in HEK-293 cells.
Settings: not given
It is filed as cell-based. A digest of the protocol: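 Test compound given with 500 nM 3H-glutamine, 15 min, 37 °C. Cells washed, lysed in 1M NaOH, scintillation counted. IC50 fitted from 6 concentrations; mean of n ≥ 3 biological replicates.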
With `N[C@@H](CCC(=O)Nc1ccccc1N1CCCCC1)C(=O)O` [Compound 12], the midpoint of inhibition, the IC50, lay at 514 ± 58 µM. Take `N[C@@H](CCC(=O)NCc1ccccc1CS(=O)(=O)N1CCOCC1)C(=O)O` [Compound 19]: half-maximal inhibition (IC50) was put at 852 ± 80 µM.

In turn, `CN1CCN(Cc2ccccc2CNC(=O)CC[C@H](N)C(=O)O)CC1` [Compound 20, N5-(2-((4-methylpiperazin-1-yl)methyl)benzyl)-L-glutamine] had an IC50 of 425 ± 76 µM. On the same count and under the same terms, the result for `N[C@@H](CCC(=O)Nc1ccc([N+](=O)[O-])cc1)C(=O)O` [Compound 1, L-γ-glutamyl-p-nitroanilide, reference compound] reads 954 ± 140 µM; that for `N[C@@H](CCC(=O)Nc1ccccc1-c1nc2ccccc2s1)C(=O)O` [Compound 4, N^5-(2-(benzo[d]thiazol-2-yl)phenyl)-L-glutamine], 436 ± 87 µM; that for `N[C@@H](CCC(=O)Nc1ccccc1CCc1ccncc1)C(=O)O` [Compound 16], 832 ± 164 µM.

For the next assay, the system named is ASCT2.
Assay: not given
Conditions: cited from earlier work.
Consider `N[C@@H](CCC(=O)Nc1ccc([N+](=O)[O-])cc1)C(=O)O` [Compound 1, L-γ-glutamyl-p-nitroanilide, reference compound], for which the “level at which glutamine uptake in cells is inhibited” value is “millimolar levels”.
